ChEMBL document CHEMBL1136376, “Identification of 2-aminobenzimidazole dimers as antibacterial agents” (2003)
Converted amounts (≈) assume the structure as drawn.

Key:
Type in all cases: functional
Escherichia coli = assay: Antibacterial activity against Escherichia coli
In short: (§1)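 Broth microdilution MIC run in duplicate. Overnight culture grown in appropriate medium was added to compound in 0.5% DMSO in water, giving about 10²–10³ CFU/well. Growth relative to a compound-free well was read as A595 after 20–24 h at 37 °C. MIC was reported as a range: complete inhibition at the upper concentration, viable cells at the lower. Strains: E. faecalis ATCC 29212, E. coli ATCC 25922, S. aureus ATCC 13709.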

Enterococcus faecalis = assay: Antibacterial activity against Enterococcus faecalis; in short: as §1
Streptococcus pyogenes = assay: Antibacterial activity against Streptococcus pyogenes
Staphylococcus aureus = assay: Antibacterial activity against Staphylococcus aureus; in short: as §1

Work on `CN(CCCn1c(N)nc2cc(Cl)ccc21)CCCn1c(N)nc2cc(Cl)ccc21` yielded an MIC (Escherichia coli) of 50 µM (≈ 22.3 µg/mL), an MIC (Enterococcus faecalis) of 50 µM (≈ 22.3 µg/mL) and an MIC (Streptococcus pyogenes) of 50 µM (≈ 22.3 µg/mL). It also gave an MIC (Staphylococcus aureus) of 50 µM (≈ 22.3 µg/mL).

Work on `CN(CCCn1cnc2cc(Cl)c(Cl)cc21)CCCn1cnc2cc(Cl)c(Cl)cc21` yielded an MIC (Escherichia coli) of 100 µM (≈ 48.5 µg/mL) and an MIC (Staphylococcus aureus) of 50 µM (≈ 24.3 µg/mL).

In the case of `CN(CCCn1c(N)nc2cc(Br)ccc21)CCCn1c(N)nc2cc(Br)ccc21`, the MIC (Escherichia coli) is reported as > 100 µM and the MIC (Staphylococcus aureus) is reported as > 100 µM.

In the case of `Nc1nc2cc(Cl)c(Cl)cc2n1CCCCCCCn1c(N)nc2cc(Cl)c(Cl)cc21`, the MIC (Escherichia coli) is reported as > 100 µM and the MIC (Staphylococcus aureus) is reported as > 100 µM.

For `Nc1nc2cc(Cl)c(Cl)cc2n1CCCOCCCn1c(N)nc2cc(Cl)c(Cl)cc21`, the MIC (Escherichia coli) was > 100 µM and the MIC (Staphylococcus aureus) was > 100 µM.

In the case of `CN(CCCn1c(N)nc2cc(Cl)c(Cl)cc21)CCCn1c(N)nc2cc(Cl)c(Cl)cc21`, the MIC (Escherichia coli) is reported as 6 µM (≈ 3.09 µg/mL), the MIC (Enterococcus faecalis) is reported as 6 µM (≈ 3.09 µg/mL) and the MIC (Streptococcus pyogenes) is reported as 6 µM (≈ 3.09 µg/mL). For the same molecule, the MIC (Staphylococcus aureus) was 12 µM (≈ 6.18 µg/mL).

In the case of `Cc1ccc2nc(N)n(CCCN(C)CCCn3c(N)nc4ccc(C)cc43)c2c1`, the MIC (Escherichia coli) is reported as > 100 µM and the MIC (Staphylococcus aureus) is reported as > 100 µM.

`CN(CCn1c(N)nc2cc(Cl)c(Cl)cc21)CCn1c(N)nc2cc(Cl)c(Cl)cc21` gave an MIC (Escherichia coli) of 6 µM (≈ 2.92 µg/mL) and an MIC (Staphylococcus aureus) of 12 µM (≈ 5.85 µg/mL).

With `CN(CCCn1c(N)nc2cc(C#N)ccc21)CCCn1c(N)nc2cc(C#N)ccc21` the MIC (Escherichia coli) was > 100 µM and the MIC (Staphylococcus aureus) was > 100 µM.

`CN(CCCNc1nc2cc(Cl)c(Cl)cc2[nH]1)CCCNc1nc2cc(Cl)c(Cl)cc2[nH]1` showed an MIC (Escherichia coli) of 12 µM (≈ 6.18 µg/mL), an MIC (Enterococcus faecalis) of 6 µM (≈ 3.09 µg/mL) and an MIC (Streptococcus pyogenes) of 6 µM (≈ 3.09 µg/mL). For the same molecule, the MIC (Staphylococcus aureus) was 6 µM (≈ 3.09 µg/mL).

`CN(CCNc1nc2cc(Cl)c(Cl)cc2[nH]1)CCNc1nc2cc(Cl)c(Cl)cc2[nH]1` gave an MIC (Escherichia coli) of 25 µM (≈ 12.2 µg/mL), an MIC (Enterococcus faecalis) of 1.5 µM (≈ 0.731 µg/mL) and an MIC (Streptococcus pyogenes) of 6 µM (≈ 2.92 µg/mL). The MIC (Staphylococcus aureus) was 12 µM (≈ 5.85 µg/mL).

For `COC(=O)c1ccc2c(c1)nc(N)n2CCCN(C)CCCn1c(N)nc2cc(C(=O)OC)ccc21`, the MIC (Escherichia coli) was > 100 µM and the MIC (Staphylococcus aureus) was > 100 µM.

For `CN(CCCn1c(N)nc2ccccc21)CCCn1c(N)nc2ccccc21`, the MIC (Escherichia coli) was 100 µM (≈ 37.7 µg/mL) and the MIC (Staphylococcus aureus) was 100 µM (≈ 37.7 µg/mL).

Work on `CN(CCCn1c(N)nc2cc(C(F)(F)F)ccc21)CCCn1c(N)nc2cc(C(F)(F)F)ccc21` yielded an MIC (Escherichia coli) of 25 µM (≈ 12.8 µg/mL), an MIC (Enterococcus faecalis) of 25 µM (≈ 12.8 µg/mL) and an MIC (Streptococcus pyogenes) of 25 µM (≈ 12.8 µg/mL). It also gave an MIC (Staphylococcus aureus) of 50 µM (≈ 25.7 µg/mL).

`COc1ccc2nc(N)n(CCCN(C)CCCn3c(N)nc4ccc(OC)cc43)c2c1` was tested, and the MIC (Escherichia coli) was > 100 µM and the MIC (Staphylococcus aureus) was > 100 µM.
